Results from different studies.
Each line is one published result; the experiments were not run side by side.
Target: Mitogen-activated protein kinase 1 (MAPK1, Homo sapiens, UniProt P28482)

Oc1cccc(-c2nc(N3CCOCC3)c3oc4ncccc4c3n2)c1  remaining activity (enzyme activity, inhibitor; 10 µM): 106%
COc1cc(Nc2cnc(C#N)c(O[C@H](C)CN(C)C)n2)ncc1-c1cnn(C)c1  remaining activity (enzyme activity, inhibitor, radiometric; 1 µM): 101%
Cc1ccc(Nc2nccc(N(C)c3ccc4c(C)n(C)nc4c3)n2)cc1S(N)(=O)=O  inhibition (enzyme activity, inhibitor; 0.3 µM): -1%
Cc1c(NC(=O)c2cc(C(N)=O)nc3cc(F)ccc23)c(C(F)(F)F)nn1Cc1ccc(C#N)cc1  remaining binding (cell-free assay, competition with immobilised ligand; 1 µM): 100%
Nc1nc(Nc2ccccc2)sc1C(=O)c1c(F)cccc1F  remaining activity (enzyme activity, inhibitor; 10 µM): 68%
CN(C)C1CCN(CC#Cc2nn(C3CCCC3)c3nc(NCc4ccccc4)ncc23)C1 (stereo not drawn)  inhibition (enzyme activity, inhibitor, FRET; 1 µM): 7%
COc1cc(Nc2c(C#N)cnc3cc(OCCCN4CCN(C)CC4)c(OC)cc23)c(Cl)cc1Cl  remaining signal (cell-free assay; 0.5 µM): 93.7%
Cn1c(=O)n(-c2ccc(C(C)(C)C#N)cc2)c2c3cc(-c4cnc5ccccc5c4)ccc3ncc21  remaining activity (enzyme activity, inhibitor; 10 µM): 114%
CNC(=O)c1cc(Oc2ccc(NC(=O)Nc3ccc(Cl)c(C(F)(F)F)c3)cc2)ccn1  remaining signal (cell-free assay; 0.5 µM): 101%
CN(c1ncccc1CNc1nc(Nc2ccc3c(c2)CC(=O)N3)ncc1C(F)(F)F)S(C)(=O)=O  inhibition (enzyme activity, inhibitor; 1 µM): 88.1%
CC1=C(C#N)C(c2ccc3c(c2)c(NC(=O)c2ccccc2C)nn3C)C(C#N)=C(C)N1  remaining binding (cell-free assay, competition with immobilised ligand; 1 µM): 80%
Cc1ccc(C(=O)NCc2ccsc2)cc1C#Cc1cn(C(C)C)c2ncnc(N)c12  activity vs control (enzyme activity, inhibitor; 1 µM): 98%
CCN(CC)CCNC(=O)c1c(C)[nH]c(/C=C2\C(=O)Nc3ccc(F)cc32)c1C  inhibition (enzyme activity, inhibitor; 0.3 µM): -6%
O=C(Nc1cnn(-c2csc(C(=O)NC3COC3)c2)c1)Nc1ccccc1Cl  remaining activity (enzyme activity, inhibitor; 5 µM): 110%
COc1cc(Cl)c(C(=O)N[C@@H](CN[C@H]2CC[C@@H](N)CC2)Cc2ccc(C#N)cc2)cc1-c1ccc(CN[C@H](C)c2ccc(C)cc2)o1  remaining activity (enzyme activity, inhibitor; 1 µM): 92%
CN([C@@H]1CCc2c(CC(=O)O)c3cc(S(C)(=O)=O)ccc3n2C1)S(=O)(=O)c1ccc(F)cc1  remaining binding (cell-free assay, competition with immobilised ligand; 1 µM): 77%
Nc1[nH]nc2nnc(-c3c(-c4ccccc4)nn4ccccc34)cc12  remaining signal (cell-free assay; 0.5 µM): 87.2%
CC(=O)N1CCC(c2ccc(C(=O)NC3=NCCN3)cc2C(F)(F)F)CC1  remaining binding (cell-free assay, competition with immobilised ligand; 1 µM): 100%
O=C(Nc1cnn(-c2csc(C(=O)NC3COC3)c2)c1)Nc1c(F)cccc1Cl  remaining activity (enzyme activity, inhibitor; 5 µM): 85.9%
O=C1NC(=O)c2cc(Nc3ccc(F)cc3)c(Nc3ccc(F)cc3)cc21  remaining signal (cell-free assay; 0.5 µM): 121%
Cc1cc(C)c(-n2ccn3nc(-c4cccnc4)cc23)cc1NC(=O)c1cc(C#N)cc(S(F)(F)(F)(F)F)c1  remaining binding (cell-free assay, competition with immobilised ligand; 0.1 µM): 88.1%
COc1cc2ncnc(Nc3ccc(Oc4ccccc4)cc3C)c2cc1OC  inhibition (enzyme activity, inhibitor; 1 µM): -2%
CC(C)(C)c1nc2c(s1)c1nc(N)ncc1c1ccc(NS(=O)(=O)c3c(F)cccc3F)c(F)c12  remaining activity (enzyme activity, inhibitor, radiometric; 1 µM): 99%
CCOc1cc(-c2nncn2C)ccc1Nc1ncc2cc(C)nc(NCC(C)(C)C)c2n1  inhibition (enzyme activity, inhibitor, FRET; 1 µM): < 15%
C[C@H](c1ccnc(Nc2nc3ccc(-c4cc(N(C)C)ncn4)cc3[nH]2)c1)N1CCN(C(=O)CC(F)(F)F)CC1  remaining binding (cell-free assay, competition with immobilised ligand; 0.1 µM): 78%
COc1cc(/C=C/C(=O)CC(=O)/C=C/c2ccc(O)c(OC)c2)ccc1O  activity vs control (enzyme activity, inhibitor; 1 µM): 75%
C[C@H](c1ccc(F)cc1)N(Cc1cccc(C(=O)O)c1)C(=O)c1cnc2ccccc2c1  remaining binding (cell-free assay, competition with immobilised ligand; 1 µM): 99%
COc1cccc(-c2cc(=O)c3ccccc3o2)c1N  remaining signal (cell-free assay; 0.5 µM): 97.1%
Cc1ccc(C(=O)Nc2ccc(CN3CCN(C)CC3)c(C(F)(F)F)c2)cc1C#Cc1cnc2cccnn12  remaining activity (enzyme activity, inhibitor; 23.5 nM): 100%
COc1cc2ncnc(Nc3ccc(F)c(Cl)c3)c2cc1OCCCN1CCOCC1  remaining signal (cell-free assay; 0.5 µM): 103%
CCC(=O)N[C@H]1CC[C@@H](C(=O)N(C)c2ccc(-c3nc4ccccc4o3)cc2)C1  remaining binding (cell-free assay, competition with immobilised ligand; 1 µM): 76%
Nc1nc(NC2CCCCC2)sc1C(=O)c1ccccc1  remaining activity (enzyme activity, inhibitor; 10 µM): 16%
Cc1ccc(-n2nc(C(C)(C)C)cc2NC(=O)Nc2ccc(OCCN3CCOCC3)c3ccccc23)cc1  inhibition (enzyme activity, inhibitor; 10 µM): -10%
